Results: ChEMBL document CHEMBL1153783, “Synthesis and vasodilatory activity of some amide derivatives of 6-(4-carboxymethyloxyphenyl)-4,5-dihydro-3(2H)-pyridazinone” (Eur J Med Chem, 2009)

Legend:
Aorta [1] = assay: Vasodilatory activity in Wistar rat thoracic aortic ring assessed as inhibition of phenylephrine-induced contraction at 10 uM treated after phenylephrine challenge; format: functional
Outline: (§1)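 Thoracic aortic rings were taken from Wistar rats of either sex (300–400 g) and held in PSS at 37 °C under O2/CO2 (95:5), equilibrated ≥90 min. Rings were precontracted with 10^-6 M phenylephrine, then given cumulative additions of 10^-8 to 10^-5 M at 30 min intervals, one compound per ring. Relaxation was read as % of initial contraction. A sigmoidal fit gave pD2 and Emax, reported as mean ± SEM of 4 or 8 experiments.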

Aorta [2] = assay: Vasodilatory activity in Wistar rat thoracic aortic ring assessed as inhibition of phenylephrine-induced contraction treated after phenylephrine challenge; format: functional, tissue-based; settings: for IC50: Rattus norvegicus, Wistar, Aorta; outline: as §1
Aorta [3] = assay: Ratio of hydralazine IC50 to compound IC50 for inhibition of phenylephrine-induced contraction in Wistar rat thoracic aortic ring; format: functional
Aorta [4] = assay: Ratio of SK&F-93741 IC50 to compound IC50 for inhibition of phenylephrine-induced contraction in Wistar rat thoracic aortic ring; format: functional

| SMILES | Emax at 10 µM (Aorta [1]) [%] | pD2 (Aorta [2]) | IC50 (Aorta [2]) [nM] | Ratio IC50 (Aorta [3]) | Ratio IC50 (Aorta [4]) |
| --- | --- | --- | --- | --- | --- |
| O=C1CCC(c2ccc(OCC(=O)n3ccnc3)cc2)=NN1 | 3.7 |  |  |  |  |
| CC1CC(=O)NN=C1c1ccc(OCC(=O)n2ccnc2)cc1 (stereo not drawn) | 32 |  |  |  |  |
| CN1CCN(C(=O)COc2ccc(C3=NNC(=O)CC3)cc2)CC1 | 23.9 |  |  |  |  |
| O=C1CCC(c2ccc(OCC(=O)N3CCCCC3)cc2)=NN1 | 61.6 | 5.9 | 910 |  |  |
| O=C(COc1ccc(C2=NN(c3ccccc3)C(=O)CC2)cc1)N1CCCCC1 | 16.2 |  |  |  |  |
| CC1CC(=O)NN=C1c1ccc(OCC(=O)N2CCCCC2)cc1 (stereo not drawn) | 29.8 |  |  |  |  |
| O=C1CCC(c2ccc(OCC(=O)N3CCOCC3)cc2)=NN1 | 41.8 |  |  |  |  |
| CC1CC(=O)NN=C1c1ccc(OCC(=O)N2CCOCC2)cc1 (stereo not drawn) | 17.6 |  |  |  |  |
| O=C1CCC(c2ccc(OCC(=O)N3CCCC3)cc2)=NN1 | 52.2 | 5.9 | 1020 |  |  |
| O=C(COc1ccc(C2=NN(c3ccc(F)cc3)C(=O)CC2)cc1)N1CCCC1 | 61.8 | 7.2 | 51 | 4.5 | 1.7 |
| CC1CC(=O)NN=C1c1ccc(OCC(=O)N2CCCC2)cc1 (stereo not drawn) | 21.7 |  |  |  |  |
| CC(=O)Nc1ccc(C2=NNC(=O)CC2C)cc1 (stereo not drawn) | 61.1 | 7 |  |  |  |
| NNc1nncc2ccccc12 [HYDRALAZINE] | 55 | 6.6 |  |  |  |
